Results taken from ChEMBL document CHEMBL1649422, “Synthesis and molecular modeling of novel tetrahydro-β-carboline derivatives with phosphodiesterase 5 inhibitory and anticancer properties” (J Med Chem, 2011).

Tests used:
[1] = biological target: T1, cGMP-specific 3',5'-cyclic phosphodiesterase (Homo sapiens, UniProt O76074); experiment: Inhibition of human recombinant PDE5 at 10 uM after 30 mins by fluorescence polarization assay
MDA-MB-231 = experiment: Growth inhibition of human MDA-MB-231 cells at 10 uM after 72 hrs by luminescence assay; format: functional; conditions: MDA-MB-231, 72 h
[2] = biological target: T1, cGMP-specific 3',5'-cyclic phosphodiesterase; experiment: Inhibition of human recombinant PDE5 after 30 mins by fluorescence polarization assay
In short: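 Recombinant human PDE5A at 12.5 units/mL was preincubated 30 min with compound or vehicle. Then 50 nM TAMRA-cGMP was added and the mix incubated 1.5 h at 30 °C. IMAP binding reagent was added for 30 min at 30 °C and fluorescence polarization read. IC50 came from a 10-concentration series in quadruplicate, fitted to a four-parameter logistic.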

| Compound | inhibition [1] [%] | inhibition at 10 µM (MDA-MB-231) [%] | IC50 [2] [nM] |
| --- | --- | --- | --- |
| CC(C)(C)N1CC(=O)N2[C@H](c3c(Cl)cccc3Cl)c3[nH]c4ccccc4c3C[C@@H]2C1=O | 21 | 16 | – |
| CCN1CC(=O)N2[C@@H](c3ccc(Cl)cc3Cl)c3[nH]c4ccccc4c3C[C@H]2C1=O | 85 | 52 | 990 |
| COC(=O)[C@@H]1Cc2c([nH]c3ccccc23)[C@H](c2c(Cl)cccc2Cl)N1 | 15 | 52 | – |
| COC(=O)[C@H]1Cc2c([nH]c3ccccc23)[C@@H](c2c(Cl)cccc2Cl)N1C(=O)CCl | 27 | 15 | – |
| CC(C)(C)N1C(=O)[C@H]2Cc3c([nH]c4ccccc34)[C@@H](c3c(Cl)cccc3Cl)N2C1=O | 52 | 38 | – |
| CC(C)(C)N1CC(=O)N2[C@@H](c3c(Cl)cccc3Cl)c3[nH]c4ccccc4c3C[C@H]2C1=O | 21 | 20 | – |
| CC(C)(C)N1CC(=O)N2[C@H](c3ccc(Cl)cc3Cl)c3[nH]c4ccccc4c3C[C@@H]2C1=O | 94 | 15 | 190 |
| CCCCN1CC(=O)N2[C@H](c3ccc(Cl)cc3Cl)c3[nH]c4ccccc4c3C[C@@H]2C1=O | 95 | 45 | 270 |
| CCN1CC(=O)N2[C@H](c3ccc(Cl)cc3Cl)c3[nH]c4ccccc4c3C[C@H]2C1=O | 95 | 20 | 10 |
| COC(=O)[C@@H]1Cc2c([nH]c3ccccc23)[C@@H](c2ccc(Cl)cc2Cl)N1 | 82 | 28 | 570 |
| COC(=O)[C@H]1Cc2c([nH]c3ccccc23)[C@@H](c2ccc(Cl)c(Cl)c2)N1 | 78 | 43 | 1610 |
| CCN1CC(=O)N2[C@H](c3ccc(Cl)c(Cl)c3)c3[nH]c4ccccc4c3C[C@@H]2C1=O | 80 | 30 | 1340 |
| CC(C)(C)N1CC(=O)N2[C@@H](c3ccc(Cl)c(Cl)c3)c3[nH]c4ccccc4c3C[C@H]2C1=O | 35 | 58 | – |
| CCCCN1CC(=O)N2[C@H](c3ccc(Cl)cc3Cl)c3[nH]c4ccccc4c3C[C@H]2C1=O | 89 | 42 | 290 |
| CCN1C(=O)[C@H]2Cc3c([nH]c4ccccc34)[C@H](c3ccc(Cl)c(Cl)c3)N2C1=O | – | – | 2860 |
| CC(C)(C)N1CC(=O)N2[C@H](c3ccc(Cl)c(Cl)c3)c3[nH]c4ccccc4c3C[C@H]2C1=O | 85 | 50 | 1270 |
| COC(=O)[C@@H]1Cc2c([nH]c3ccccc23)[C@@H](c2ccc(Cl)c(Cl)c2)N1 | 24 | 48 | – |
| CCN1CC(=O)N2[C@@H](c3c(Cl)cccc3Cl)c3[nH]c4ccccc4c3C[C@H]2C1=O | 28 | 24 | – |
| COC(=O)[C@@H]1Cc2c([nH]c3ccccc23)[C@H](c2ccc(Cl)c(Cl)c2)N1C(=O)CCl | 20 | 43 | – |
| CCN1CC(=O)N2[C@H](c3c(Cl)cccc3Cl)c3[nH]c4ccccc4c3C[C@@H]2C1=O | 40 | 31 | – |
| CN1CC(=O)N2[C@H](c3ccc(Cl)cc3Cl)c3[nH]c4ccccc4c3C[C@H]2C1=O | 95 | 23 | 50 |
| CC(C)(C)N1C(=O)[C@@H]2Cc3c([nH]c4ccccc34)[C@H](c3c(Cl)cccc3Cl)N2C1=O | 25 | 15 | – |

| Compound | inhibition [1] [%] | inhibition at 10 µM (MDA-MB-231) [%] | IC50 [2] [nM] |
| --- | --- | --- | --- |
| CC(C)(C)N1C(=O)[C@@H]2Cc3c([nH]c4ccccc34)[C@@H](c3ccc(Cl)c(Cl)c3)N2C1=O | 88 | 60 | 12 |
| CC(C)(C)N1CC(=O)N2[C@H](c3ccc(Cl)cc3Cl)c3[nH]c4ccccc4c3C[C@H]2C1=O | – | 30 | 260 |
| COC(=O)[C@@H]1Cc2c([nH]c3ccccc23)[C@@H](c2ccc(Cl)c(Cl)c2)N1C(=O)CCl | 40 | 55 | – |
| CC(C)(C)N1C(=O)[C@@H]2Cc3c([nH]c4ccccc34)[C@H](c3ccc(Cl)cc3Cl)N2C1=O | 75 | 22 | 4140 |
| COC(=O)[C@H]1Cc2c([nH]c3ccccc23)[C@@H](c2c(Cl)cccc2Cl)N1 | 25 | – | – |
| COC(=O)[C@@H]1Cc2c([nH]c3ccccc23)[C@H](c2ccc(Cl)cc2Cl)N1 | 55 | 50 | – |
| COC(=O)[C@H]1Cc2c([nH]c3ccccc23)[C@H](c2ccc(Cl)c(Cl)c2)N1C(=O)CCl | 30 | 50 | – |
| COC(=O)[C@@H]1Cc2c([nH]c3ccccc23)[C@H](c2c(Cl)cccc2Cl)N1C(=O)CCl | 67 | 30 | 730 |
| CCN1CC(=O)N2[C@@H](c3ccc(Cl)c(Cl)c3)c3[nH]c4ccccc4c3C[C@@H]2C1=O | 45 | 44 | – |
| CC(C)(C)N1CC(=O)N2[C@H](c3ccc(Cl)c(Cl)c3)c3[nH]c4ccccc4c3C[C@@H]2C1=O | 35 | 36 | – |
| CCN1C(=O)[C@H]2Cc3c([nH]c4ccccc34)[C@@H](c3ccc(Cl)c(Cl)c3)N2C1=O | 95 | 50 | 150 |
| CCN1CC(=O)N2[C@@H](c3ccc(Cl)c(Cl)c3)c3[nH]c4ccccc4c3C[C@H]2C1=O | 67 | 35 | 3300 |
| COC(=O)[C@@H]1Cc2c([nH]c3ccccc23)[C@H](c2ccc(Cl)cc2Cl)N1C(=O)CCl | 99 | 55 | 380 |
| CCN1CC(=O)N2[C@H](c3ccc(Cl)c(Cl)c3)c3[nH]c4ccccc4c3C[C@H]2C1=O | 78 | 50 | 2040 |
| CN1CC(=O)N2[C@H](c3ccc(Cl)cc3Cl)c3[nH]c4ccccc4c3C[C@@H]2C1=O | 95 | 10 | 50 |
| CCN1C(=O)[C@@H]2Cc3c([nH]c4ccccc34)[C@@H](c3ccc(Cl)c(Cl)c3)N2C1=O | 90 | 18 | 300 |
| CC(C)(C)N1C(=O)[C@H]2Cc3c([nH]c4ccccc34)[C@H](c3ccc(Cl)c(Cl)c3)N2C1=O | 65 | 58 | 6380 |
| CC(C)(C)N1CC(=O)N2[C@@H](c3ccc(Cl)c(Cl)c3)c3[nH]c4ccccc4c3C[C@@H]2C1=O | 30 | 40 | – |
| CCN1C(=O)[C@H]2Cc3c([nH]c4ccccc34)[C@@H](c3c(Cl)cccc3Cl)N2C1=O | 18 | 55 | – |
| CCN1C(=O)[C@@H]2Cc3c([nH]c4ccccc34)[C@H](c3c(Cl)cccc3Cl)N2C1=O | 37 | 52 | – |
| COC(=O)[C@H]1Cc2c([nH]c3ccccc23)[C@@H](c2ccc(Cl)c(Cl)c2)N1C(=O)CCl | 40 | – | – |
